Compounds with a hit are over-represented: about 4.1% of the library has one in this group of screens.
RGS4 act: RGS4 potentiation or activation. actives 0.92% (n = 310,000). HEK293 M3R/inducible RGS4, carbachol calcium flux Fluo4; hits give low values. B-score at 10 µM;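 active = B-score of the integrated calcium signal more than 4 SD below the library mean, with starting fluorescence not abnormally high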;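 note: negative B-score means reduced calcium response which marks RGS4 activation or potentiation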
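test system = M3R-expressing HEK293 line, RGS4 induced by doxycycline | probe or stimulus = carbachol at ECmax as muscarinic agonist stimulus | timing = dye loading 30 min 37 °C, buffer rest 30 min RT | signal = calcium dye Fluo4 fluorescence | evaluation = B score from integrated fluorescence ratio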
Kir21 inh: inhibitors of mouse Kir2.1 inward-rectifier potassium channel | P35561 | B-score at 10 µM | HEK293-Kir2.1, FluxOR thallium flux fluorescence; hits give low values | AID 1672 | actives 0.85% (n = 310,000);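 active = fluorescence ratio B-score at or below minus 3 SD of library scores, with starting-brightness B-score within 2 SD, cut at about -4.2 in these data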;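 note: channel flux triggered by added potassium and thallium sulfate stimulus; B-score of peak minus minimum fluorescence over baseline after thallium stimulus; more negative B-score means stronger Kir2.1 block with less thallium influx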
Target sequence (P35561 whole entry, looked up): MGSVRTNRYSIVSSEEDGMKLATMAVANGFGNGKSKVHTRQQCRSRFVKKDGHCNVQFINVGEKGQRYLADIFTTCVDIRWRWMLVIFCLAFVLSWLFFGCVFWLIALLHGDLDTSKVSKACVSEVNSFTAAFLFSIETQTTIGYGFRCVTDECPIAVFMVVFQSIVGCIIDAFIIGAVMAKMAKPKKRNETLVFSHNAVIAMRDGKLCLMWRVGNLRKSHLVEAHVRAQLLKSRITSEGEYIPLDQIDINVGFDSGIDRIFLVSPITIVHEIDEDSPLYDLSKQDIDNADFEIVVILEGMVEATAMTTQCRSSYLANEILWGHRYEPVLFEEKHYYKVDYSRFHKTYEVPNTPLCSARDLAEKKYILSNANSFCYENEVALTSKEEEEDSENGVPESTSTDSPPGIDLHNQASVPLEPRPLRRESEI
MrgX1 ag: activates human MrgX1 receptor signaling | MrgX1-HEK293 cells, Fluo-4 calcium fluorescence, agonist mode; hits give high values | B-score at 10 µM | actives 0.44% (n = 310,000) | AID 588627;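 active = calcium response B-score plate-corrected fluorescence ratio at least 3 library SD, with starting fluorescence B-score inside 5 SD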
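System – MrgX1-expressing HEK293 cells · Incubation – cells plated overnight, dye loaded 0.5 h 37 °C, 0.5 h room temperature · Technique – kinetic Fluo-4 NW fluorescence of intracellular calcium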
MrgX1 antag: antagonists of human MrgX1 receptor | Q96LB2 | MRGX1-HEK293 calcium flux, Fluo-4, BAM8-22 antagonism; hits give low values | B-score at 10 µM | actives 1.3% (n = 310,000);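 active = calcium-response B-score plate-corrected more than 3 library SD below zero, starting fluorescence within 5 deviations, no agonist response on first addition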;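 note: peak minus trough fluorescence over baseline after final BAM8-22 challenge near maximal dose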
RGS4 inh: human RGS4 inhibition; actives 0.45% (n = 310,000); P49798; B-score at 10 µM; HEK293 M3R/RGS4 inducible, Fluo-4 calcium flux; hits give high values; triggered by carbachol at its EC20;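 active = B-score, a plate-corrected calcium signal, over three deviations above library mean, with baseline fluorescence within five deviations of library mean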;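 note: RGS4 expression induced by doxycycline in cells with stable M3 receptor; B-score is computed from the integrated fluorescence ratio over baseline after carbachol; higher B-score means a larger calcium signal and so more RGS4 inhibition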
Target sequence (P49798 whole entry, looked up): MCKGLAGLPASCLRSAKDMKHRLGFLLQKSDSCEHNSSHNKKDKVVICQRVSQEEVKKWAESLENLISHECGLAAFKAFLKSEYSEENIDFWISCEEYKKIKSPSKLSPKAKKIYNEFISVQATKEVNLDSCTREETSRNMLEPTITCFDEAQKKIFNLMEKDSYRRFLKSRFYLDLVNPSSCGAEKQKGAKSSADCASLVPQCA
MrgX1 allo act: allosterically activates human MrgX1 receptor signaling | MrgX1-HEK293, Fluo-4 calcium flux, FDSS; hits give high values | B-score at 10 µM | Q96LB2 | AID 588675 | actives 0.63% (n = 310,000);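 active = plate-corrected calcium response at least 3 library SD above typical, normal starting fluorescence, not activating the receptor alone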;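 note: compound read alongside a low EC10 to EC30 dose of BAM8-22 agonist; peak minus trough fluorescence over baseline measured at the second addition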
MrgX1 antag conf: human MrgX1 receptor antagonism, re-confirmation screen; MrgX1-HEK293, BAM8-22 calcium flux, Fluo-4; hits give low values; shares compounds with MrgX1 antag; AID 602420; actives 19% (n = 2,300); remaining BAM8-22 calcium response % of control (hits give low values), % at 10 µM;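 active = remaining agonist calcium response no higher than 100% minus 3 SD of agonist-only control wells, with starting fluorescence near control levels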;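 note: agonist BAM8-22 given at a near maximal EC90 to ECmax level; peak minus minimum fluorescence divided by baseline after agonist addition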
HEK293 Ca flux: counter-screen for MrgX1 antagonists: effect in parental HEK293 cells. AID 624111. actives 2% (n = 4,000). fluorescence ratio F(max-min)/F0 at 10 µM. Fluo-4 calcium fluorescence, FDSS. shares compounds with MrgX1 antag;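 active = duplicate-averaged calcium fluorescence ratio at least three times the standard deviation of buffer wells, a nonspecific response in parental cells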
HEK293 Ca counter: MrgX1 allosteric activator counter-screen hit in parental HEK293 cells | actives 0.4% (n = 4,000) | shares compounds with MrgX1 antag | AID 624114 | parental HEK293 calcium flux, Fluo-4 fluorescence ratio; hits give high values | fluorescence ratio F(max-min)/F0 at 10 µM;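 active = calcium fluorescence ratio, averaged over duplicates, at least 3 SD of the buffer-well ratio, meaning a nonspecific response in receptor-free cells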;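 note: untransfected parental HEK293 lacking MrgX1 used as counterscreen for MrgX1 allosteric activators; fluorescence change taken during the second addition on a kinetic imager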
HEK293 Ca cntr2: MrgX1 activator counter-screen hit in parental HEK293 cells | AID 624115 | fluorescence ratio F(max-min)/F0 at 10 µM | shares compounds with MrgX1 antag | Fluo-4 calcium fluorescence (FDSS); hits give high values | actives 8.7% (n = 4,000);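 active = calcium fluorescence ratio at least three times the spread of buffer wells, meaning a non-specific response in parental cells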
A number is an active result; – = inactive; · = no result given.

SMILES	RGS4 act	Kir21 inh	MrgX1 ag	MrgX1 antag	RGS4 inh	MrgX1 allo act	MrgX1 antag conf	HEK293 Ca flux	HEK293 Ca counter	HEK293 Ca cntr2
COc1ccc(OC)c(/C=N/N(CCC#N)C2=NS(=O)(=O)c3ccccc32)c1	–	–	–	–	–	–	·	·	·	·
CCCN1C2CCCC1CC(NC(=O)NC1CCCCC1)C2 (centres undefined)	–	–	–	–	–	–	·	·	·	·
Cc1ccc(NC(=S)Nc2ccc(Br)cc2)cc1	–	–	–	-5.76	–	–	59.1%	–	–	–
Cc1ccc(C)c(-n2c(SCC(=O)Nc3nonc3C)nnc2-c2ccoc2C)c1	–	–	–	-5.4	–	–	83%	–	–	–
Cc1ccc2nc(-c3ccc(N4C(=N)SC5CS(=O)(=O)CC54)cc3)sc2c1 (centres undefined)	–	–	–	-7.3	–	–	85%	–	–	–
O=C(CC1S/C(=N/N=C/c2c[nH]c3ccc(OCc4ccccc4)cc23)NC1=O)Nc1ccccc1 (centres undefined)	–	–	–	–	–	–	·	·	·	·
O=C(CSc1nnc(CNC(=O)c2cccs2)o1)NC1CCCCC1	–	–	–	-7.1	–	–	–	–	–	–
CCCCN(C/C=C/c1ccccc1OC)Cc1ccccc1	–	–	–	–	–	–	·	·	·	·
CN1CCN(C2=NC(=O)/C(=C/c3ccccc3OS(=O)(=O)c3ccccc3)S2)CC1	–	–	–	–	–	–	·	·	·	·
CCCCOC(=O)/C=C/c1c(C)[nH]c(=O)[nH]c1=O	–	–	–	–	–	–	·	·	·	·
CCCc1cc(=O)n2[nH]c(NCc3ccccc3Cl)nc2n1	–	–	–	–	–	–	·	·	·	·
O=C(O)CCCNC(=O)/C=C/c1ccco1	–	–	–	–	–	–	·	·	·	·
C=CCn1c(-c2ccc(S(=O)(=O)N3CCOCC3)cc2)csc1=Nc1ccccc1	–	–	–	-7.9	–	–	–	–	–	–
Cc1nn(CCC(=O)NNC(=S)NCC(C)C)c(C)c1Br	–	–	–	–	–	–	·	·	·	·
CN1CCC(NCCC(c2ccc(F)cc2)c2ccc(Cl)cc2)CC1 (centres undefined)	–	-6.7	–	-4.6	–	–	–	–	–	–
Cc1ccc(NS(=O)(=O)c2ccc(C(=O)N3CCN(c4ncccn4)CC3)cc2)cc1	–	–	–	-5.4	–	–	–	–	–	–
CCN(CC)C(=O)NC(c1ccc(C)c(F)c1)C(Cl)(Cl)Cl (centres undefined)	–	–	–	–	–	–	·	·	·	·
O=C(COC(=O)[C@@H]1CCCN1S(=O)(=O)c1ccc(Cl)cc1)NC1CCS(=O)(=O)C1 (some centres undefined)	–	–	–	–	–	–	·	·	·	·
C/C(=N/NC(=O)c1ccccc1)C1=C(O)CC(C)(C)CC1=O	–	–	–	–	–	–	·	·	·	·
Cc1nc(SCC(=O)Nc2ccc3c(c2)OCCO3)c2oc3ccccc3c2n1	–	–	–	-7.5	–	–	–	–	–	–
O=C(Nc1ccccc1O)C(c1ccccc1)c1ccccc1	–	–	–	-5.1	–	–	76%	–	–	–
Cc1cccc(C)c1NC(=O)CNC(=O)Cc1ccccc1[N+](=O)[O-]	–	–	–	–	–	–	·	·	·	·
CCN(CC)S(=O)(=O)c1ccc(NC2c3ncccc3C(=O)N2Cc2ccccc2)cc1 (centres undefined)	–	–	–	-9.3	–	–	–	–	–	–
CC(=O)Nc1ccc2c(c1)N(C(C)=O)c1ccccc1CC2	–	–	–	-4.7	–	–	82%	–	–	–
CCOc1ccc(S(=O)(=O)N2CCC(C(=O)NCc3ccco3)CC2)cc1C	–	–	–	–	–	–	·	·	·	·
SMILES	RGS4 act	Kir21 inh	MrgX1 ag	MrgX1 antag	RGS4 inh	MrgX1 allo act	MrgX1 antag conf	HEK293 Ca flux	HEK293 Ca counter	HEK293 Ca cntr2
Cc1cccc(/C(N)=N/OC(=O)COc2ccc(Cl)cc2)c1	–	–	–	–	–	–	·	·	·	·
NC(=O)c1csc(-c2ccncc2)n1	–	–	–	-5.6	–	–	–	–	–	–
CCc1ccc(NC(=O)c2cnc(N3CCN(c4ccccn4)CC3)c3ccccc23)cc1	-7.2	–	–	-7.1	–	–	60%	–	–	–
CCCCSc1oc(-c2ccco2)nc1S(=O)(=O)c1ccccc1	–	–	–	–	–	–	·	·	·	·
CCCCCN1CC(=O)N2[C@@H](Cc3c([nH]c4ccccc34)C2(C)C)C1=O	–	–	–	–	–	–	·	·	·	·
O=C(Nc1cc(Cl)cc(Cl)c1)c1ccno1	–	–	–	-4.5	–	–	–	–	–	–
CCC(=O)N1CCc2cc(Br)cc(S(=O)(=O)CC(=O)OC)c21	–	–	–	-5.91	–	–	–	–	–	–
COc1ccc2[nH]c(=O)c(CN(Cc3ccco3)Cc3nnnn3Cc3ccccc3)cc2c1	–	–	–	–	–	–	·	·	·	·
CCC(=O)Nc1nnc(-c2cccs2)s1	–	–	–	-5.1	–	–	–	–	–	–
CSc1ccccc1OCc1cc(C(=O)N2CCCC(C)C2)no1 (centres undefined)	–	–	–	-5.7	–	–	–	–	–	–
CCN(CC)CCOC(c1ccccc1)c1ccc(C)cc1 (centres undefined)	–	–	–	–	–	–	·	·	·	·
O=C(Nc1ccc(Cl)c(Cl)c1)Nc1ccccc1O	–	–	–	-5.5	–	–	–	–	–	–
CC(=O)c1sc2nc(-c3cccs3)cc(C(F)(F)F)c2c1N	–	–	–	-10	–	–	–	–	–	–
CC(C)Cc1nnc(NC(=O)CCC(=O)NC2CCCc3ccccc32)s1 (centres undefined)	–	–	–	-5.2	–	–	–	–	–	–
CCCNS(=O)(=O)c1ccc(CCC(=O)Nc2ccc3c(c2)OCCO3)cc1	–	–	–	–	–	–	·	·	·	·
Cn1cccc1-c1nc2ccccc2n1Cc1ccccc1	–	–	–	-4.9	–	–	–	–	–	–
CCOC(=O)c1ccc(NC(=O)CN(c2ccc(C)cc2)S(=O)(=O)c2c(C)n[nH]c2C)cc1	–	–	–	-6.2	–	–	–	–	–	52
Cc1oc2c(CN(C)C)c(O)ccc2c(=O)c1-c1ccc2ccccc2n1	–	–	–	-8.6	–	–	–	–	–	–

Source: PubChem
